Measurements from ChEMBL document CHEMBL1124110, “Synthesis and pharmacological evaluation of 5,6-exo-epoxy-7-oxabicyclo[2.2.1]heptane derivatives” (J Med Chem, 1988).

What was measured:
Type in all cases: functional
Homo sapiens = organism: Homo sapiens; experiment: Inhibition of platelet aggregation induced by arachidonic acid(AA) in human platelet-rich plasma; conditions: read-out: I50
Outline: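 Human platelet-rich plasma; aggregation triggered by arachidonic acid. Potency is expressed as the I50 (concentration giving 50% inhibition), reported as mean ± SEM or as mean ± range when n = 2.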

Cavia porcellus [1] = experiment: Percent inhibition of increase in pulmonary resistance was measured on arachidonic acid induced bronchoconstriction in the anesthetized guinea pig after 10 min
Outline: (§1)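 Anesthetized guinea pigs received the test agent at 1 mg/kg iv. Arachidonic acid (0.5 mg/kg iv) injections were given as challenge. Rises in pulmonary resistance were recorded, and percent inhibition was scored at 3, 10 and 30 min. Values are mean ± SEM, n = 3–5 animals.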

Cavia porcellus [2] = experiment: Percent inhibition of increase in pulmonary resistance was measured on arachidonic acid induced bronchoconstriction in the anesthetized guinea pig after 30 min; outline: as §1
Cavia porcellus [3] = experiment: Percent inhibition of increase in pulmonary resistance was measured on arachidonic acid induced bronchoconstriction in the anesthetized guinea pig after 3 min; outline: as §1

| SMILES | IC50 (Homo sapiens) | Inhibition (Cavia porcellus [1]) | Inhibition (Cavia porcellus [2]) | Inhibition (Cavia porcellus [3]) |
| --- | --- | --- | --- | --- |
| O=C(O)CCC/C=C\CC1C(/C=C/[C@@H](O)C2CCCCC2)C2OC1C1OC21 (some centres not stated) | 5.2 µM | – | – | – |
| CC1([C@H](O)/C=C/C2C(C/C=C\CCCC(=O)O)C3OC2C2OC32)CCCCC1 (some centres not stated) | 0.53 µM | 67% | 22% | 85% |
| O=C(O)CCC/C=C\C[C@@H]1[C@H](CNNC(=O)Nc2ccccc2)[C@H]2CC[C@H]1O2 | 0.02 µM | 98% | 96% | 97% |
| O=C(O)CCC/C=C\CC1C(/C=C/[C@@H](O)CCc2ccccc2)C2OC1C1OC21 (some centres not stated) | 1.6 µM | – | – | – |
| CCCCC(C)(C)[C@H](O)/C=C/C1C(C/C=C\CCCC(=O)O)C2OC1C1OC21 (some centres not stated) | 2.2 µM | – | – | – |
| O=C(O)CCC/C=C\CC1C(/C=C/[C@H](O)C2CCCCC2)C2OC1C1OC21 (some centres not stated) | 17 µM | – | – | – |
| O=C(O)COc1ccc(CCNS(=O)(=O)c2ccccc2)cc1 [SULOTROBAN] | 38.5 µM | 82% | 40% | 89% |

More lines, in order of falling IC50 (Homo sapiens), values ahead:

| IC50 (Homo sapiens) | SMILES | Inhibition (Cavia porcellus [1]) | Inhibition (Cavia porcellus [2]) | Inhibition (Cavia porcellus [3]) |
| --- | --- | --- | --- | --- |
| 15.3 µM | CCCCC[C@H](O)/C=C/C1C(C/C=C\CCCC(=O)O)C2OC1C1OC21 (some centres not stated) | – | – | – |
| 6 µM | COc1ccc2c(c1)c(CC(=O)O)c(C)n2C(=O)c1ccc(Cl)cc1 [INDOMETHACIN] | – | – | – |
| 0.27 µM | O=C(O)CCC/C=C\CC1C(/C=C/[C@@H](O)CCc2ccc(O)cc2)C2OC1C1OC21 (some centres not stated) | 83% | 46% | 90% |
